Compounds with a hit are over-represented: about 1.2% of the library has one in this group of screens.
PP1 counter: counter-screen for PP5 inhibitors: inhibitors of human PP1-alpha. P62136. AID 2235. hit rate 0.9% among 320,000. inhibition, % at 6.7 µM. purified PP1alpha, OMFP fluorescence;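 active = inhibition above the mean inhibition of all tested compounds plus 3 SD, computed separately for each screening campaign, cut at about 15% in these data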
proCasp7 act: counter-screen for procaspase-3 activators: activators of human procaspase-7; P55210; recombinant procaspase-7, Ac-DEVD-pNA absorbance 405 nm; D23A/D198A/D206A triple mutant, cannot self-cleave; scale: DMSO 0, 5 µM enzyme 100; activation, % at 8.5 µM; hit rate 0.093% among 330,000;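 active = percent activation above the screen-wide mean plus 3 SD, cut at about 25% in these data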
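Assay system: Uncleavable procaspase-7 mutant enzyme; Input: 2 µM procaspase-7 mutant as dispensed; Also added: DEVD-pNA substrate; Medium: Zinc-free HEPES pH 7.4 with 300 mM NaCl, 0.01% Triton X-100; Timing: 1 h compound preincubation, 2 h substrate cleavage, 25 °C; Measured by: Epi-absorbance of released pNA at 405 nm, two timepoints.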
PP5 inh: inhibitors of human protein phosphatase 5 (PP5); P53041; purified PP5c, OMFP substrate fluorescence; inhibition, % at 6.7 µM; hit rate 0.18% among 320,000;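 active = inhibition above the campaign's mean inhibition across all tested compounds plus 3 SD, cut at about 9.5% in these data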
Target sequence (P53041 whole entry, looked up): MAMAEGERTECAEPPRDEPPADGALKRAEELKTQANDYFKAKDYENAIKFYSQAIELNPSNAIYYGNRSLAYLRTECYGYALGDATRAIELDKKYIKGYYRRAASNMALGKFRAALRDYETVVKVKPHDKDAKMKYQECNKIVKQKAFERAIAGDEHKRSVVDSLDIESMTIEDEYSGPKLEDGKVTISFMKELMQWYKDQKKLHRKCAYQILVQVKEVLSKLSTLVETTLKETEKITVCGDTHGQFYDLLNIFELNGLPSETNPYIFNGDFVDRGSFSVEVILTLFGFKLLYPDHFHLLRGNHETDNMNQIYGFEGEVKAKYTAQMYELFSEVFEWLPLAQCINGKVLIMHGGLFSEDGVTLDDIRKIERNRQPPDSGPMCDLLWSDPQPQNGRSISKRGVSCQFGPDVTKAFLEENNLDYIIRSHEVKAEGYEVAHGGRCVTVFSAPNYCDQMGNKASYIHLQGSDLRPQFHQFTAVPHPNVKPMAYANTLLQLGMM
proCasp3 act: procaspase-3 (human) activation | P42574 | recombinant procaspase-3 D3A, Ac-DEVD-pNA absorbance 405 nm | activation, % at 8.5 µM | hit rate 0.11% among 330,000 | AID 463141;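 active = activation above the mean of all tested compounds plus 3 SD, cut at about 21% in these data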
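material = Procaspase-3 D3A mutant | probe or stimulus = Ac-DEVD-pNA | compound = single dose, 8.5 µM nominal compound, 0.8% DMSO | timing = 1 h preincubation, 2 h reaction | measured by = 405 nm absorbance of p-nitroaniline, reads at 0 and 120 min | benchmarks = DMSO-only low control, 5 µM PC-3 D3A high control | repeats = singlicate, each compound tested once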
PP1 confirm: confirmation of human PP1 phosphatase inhibitors. hit rate 52% among 1,900. purified PP1alpha, OMFP substrate fluorescence. shares compounds with PP1 counter. inhibition, % at 6.7 µM. AID 2358;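 active = mean PP1 inhibition above a set limit taken from the earlier primary screen, cut at about 15% in these data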
PP5 inh counter: inhibits human PP5 phosphatase in PP1 counter-screen. shares compounds with PP1 counter. purified PP5c, OMFP fluorescence. inhibition, % at 6.7 µM. hit rate 4% among 1,900. AID 2360;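 active = mean PP5 inhibition over triplicate wells above about 9.5% taken from the earlier PP1 screen, limit read from the data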
A number is an active result; i = inactive; nt = no result shown.

SMILES	PP1 counter	proCasp7 act	PP5 inh	proCasp3 act	PP1 confirm	PP5 inh counter
NC(=O)c1cnn2c(-c3ccc(Cl)cc3Cl)ccnc12	i	i	i	i	nt	nt
CCCCCCOC(=O)Cc1c(C)nc(-c2ccccc2)[nH]c1=O	i	i	i	i	nt	nt
CCOC(=O)c1nc(Nc2ccccc2)c2ccccc2n1	i	i	i	i	nt	nt
Cc1cc(N2C(=O)C(O)=C(C(=O)c3ccc(C)o3)C2c2ccc([N+](=O)[O-])cc2)no1 (stereo unspecified)	18	i	i	i	i	i
CCC(C)NC(=O)c1nc2c(nnn2Cc2ccccc2Cl)c(=O)[nH]1 (stereo unspecified)	i	i	i	i	nt	nt
CC(=O)Nc1cccc(NC(=O)c2cc(-c3cccnc3)nc3ccc(Br)cc23)c1	i	i	i	i	nt	nt
COc1cc(COc2ccc3c(C)c(CC(=O)O)c(=O)oc3c2C)cc(OC)c1OC	i	i	i	i	nt	nt
C#CCOCCOCCOCCNc1nc(N2CCN(C(=O)CCCCCCCCCCNC(=O)[C@H]([C@@H](C)CC)n3cc(CCCCN=C(N)N)nn3)CC2)nc(N2CCN(C(=O)CCCCCCCCCCNC(=O)[C@H](CCCCN)n3cc(C)nn3)CC2)n1	70	i	i	i	57	i
Fc1ccc(Nc2nc(NCc3ccco3)c3ccccc3n2)cc1	20	i	i	i	i	i
CC1CN(C(=O)c2ccc(NS(=O)(=O)c3ccc(F)c(F)c3)cc2)CC(C)O1 (stereo unspecified)	i	i	i	i	nt	nt
O=C(Nc1nccs1)c1ccc(-c2ccc([N+](=O)[O-])cc2)o1	18.3	i	i	i	23.1	i
CNC(=O)C(=O)Nc1cc2c3c(c1)CCN3C(=O)CC2	i	i	i	i	nt	nt
O=C1c2cccc3cccc(c23)C(=O)N1c1ccc2ncccc2c1	22.9	i	i	i	i	i
Cc1noc(C)c1C(=O)OCC(=O)Nc1ccccc1SCC#N	i	i	i	i	nt	nt
CCCN(C(=O)/C=C/c1ccc(S(=O)(=O)N(CC)CC)cc1)C1CCS(=O)(=O)C1 (stereo unspecified)	nt	i	nt	i	nt	nt
O=C(Nc1ccc(S(=O)(=O)Nc2nccs2)cc1)c1ccc(N2C(=O)c3ccccc3C2=O)cc1	27.5	i	i	i	i	i
O=C(N/N=C/c1cc(Br)cc([N+](=O)[O-])c1O)c1ccc(NC(=O)c2ccc(F)cc2)cc1	21.7	i	i	i	35.1	i
Cc1cc(C)c2nc(N3C(=O)C(O)=C(C(=O)c4ccco4)C3c3ccco3)sc2c1 (stereo unspecified)	32	i	i	i	31	i
CC(C)Cn1nc(C(=O)Nc2nnc(C3CC3)s2)c2ccccc2c1=O	i	i	i	i	nt	nt
O=c1cc(-c2ccc(O)cc2)oc2c(-c3c(O)cc(O)c4c(=O)cc(-c5ccc(O)cc5)oc34)c(O)cc(O)c12	nt	i	nt	i	nt	nt
COc1ccc2c(C)c(CC(=O)N3CCN(C(=O)C4COc5ccccc5O4)CC3)c(=O)oc2c1 (stereo unspecified)	i	i	i	i	nt	nt
CCOc1cc(C2C(C(=O)c3ccc(C)o3)=C(O)C(=O)N2CCc2ccccc2)ccc1O (stereo unspecified)	33	i	i	i	38	i
Cc1ccc(NS(=O)(=O)c2cc([N+](=O)[O-])ccc2NNC(=S)Nc2cccc(Cl)c2)c(C)c1	26	i	i	i	29	i
c1ccc(-c2nnc(-c3ccccn3)nc2NC2CCCCC2)cc1	21	i	i	i	i	i
C#CCOCCOCCOCCNc1nc(N2CCN(C(=O)CCCCCCCCCCNC(=O)[C@H]([C@@H](C)CC)n3cc(CCCCN=C(N)N)nn3)CC2)nc(N2CCN(C(=O)CCCCCCCCCCNC(=O)[C@H](CO)n3cc(CCCCCN)nn3)CC2)n1	73	i	12	i	45	i
SMILES	PP1 counter	proCasp7 act	PP5 inh	proCasp3 act	PP1 confirm	PP5 inh counter
C/C(=N\NC(=O)CSc1nnc(C)s1)c1ccc(Cl)cc1	i	i	i	i	nt	nt
O=c1c(-c2c(O)cc(O)c3c(=O)cc(-c4ccc(O)cc4)oc23)c(-c2ccc(O)cc2)oc2cc(O)cc(O)c12	32.1	i	i	i	16.0	i
Cc1coc2c(C)c3oc(=O)c(CCC(=O)NCCCN4CCCC4=O)c(C)c3cc12	i	i	i	i	nt	nt
COCCCn1cnc2c(c1=O)c1nc3ccccc3nc1n2-c1ccc(C)cc1	i	i	i	i	nt	nt
O=C(Nc1ccc2oc(-c3cccc4ccccc34)nc2c1)c1ncn[nH]1	25.6	i	i	i	i	i
COc1cccc(CNC(=O)c2ccccc2SCC(=O)N2CCCC2)c1	26.0	i	i	i	i	i
O=C(CN1C(=O)COc2ccc(Cl)cc21)N1CCc2ccccc21	18.0	i	i	i	i	i
CCOC(=O)N1CCN(S(=O)(=O)c2ccc(C(=O)NNc3nc4c(C)cc(C)cc4s3)cc2)CC1	31	i	i	i	19	i
Cc1ccc(C(=O)C2=C(O)C(=O)N(Cc3ccccc3)C2c2cccnc2)o1 (stereo unspecified)	i	i	i	i	nt	nt
CN(Cc1ccccc1N1CCCC1)C(=O)c1cc2cc(Cl)ccc2o1	i	i	i	i	nt	nt
O=C(c1ccco1)N1CCN(c2ncnc3c2nnn3Cc2ccccc2Cl)CC1	41	i	i	i	44	i
CCOC(=O)c1cc(-c2ccccc2)sc1NC(=O)COC(=O)c1cccc(S(N)(=O)=O)c1	19.2	i	i	i	30.5	i
CN1N=C2c3ccccc3CCC2C1c1ccc(F)cc1 (stereo unspecified)	i	i	i	i	nt	nt
Nc1ncnc2oc(-c3ccco3)c(-c3ccco3)c12	25	i	i	i	16	i
Cc1cccc(Nc2nnc(SCC(=O)c3ccc(Br)s3)s2)c1C	20.7	i	i	i	21.2	i
Cc1ccc(S(=O)(=O)N(CC(=O)N2CCCCCC2)c2ccccc2)cc1	i	i	i	i	nt	nt
C/C=C/C=C\C(=O)Nc1cccc(C2=NOC3(C2)C[C@H](C(N)=O)N(C(=O)CC#N)C3)c1 (stereo partly specified)	18.8	i	i	i	i	i
CCCn1c(=O)c(C(=O)OCC)c(O)c2cc(Br)ccc21	i	i	i	i	nt	nt
COc1ccc(/C=N/Nc2nc(C(=O)O)cs2)cc1	20.0	i	i	i	i	i
c1ccc(-[n+]2nc(Nc3cccc4ccccc34)sc2-c2c3ccccc3cc3ccccc23)cc1	30.6	i	i	i	30.1	i
CCOc1ccc(C2C(C(C)=O)=C(O)C(=O)N2CCc2c[nH]c3ccccc23)cc1 (stereo unspecified)	22.3	i	i	i	28.9	i
COc1cccc(NC(=O)CN(C)C(=O)/C=C/c2ccc3ccccc3n2)c1	i	i	i	i	nt	nt
C#CCOCCOCCOCCNc1nc(N2CCN(C(=O)CCCCCCCCCCNC(=O)[C@H]([C@@H](C)CC)n3cc(CCCCCN)nn3)CC2)nc(N2CCN(C(=O)CCCCCCCCCCNC(=O)[C@H]([C@@H](C)CC)n3cc(CCCCN=C(N)N)nn3)CC2)n1	70	i	i	i	45	i
COc1cc([N+](=O)[O-])cc(/C=N\NC(=O)C2COc3ccccc3O2)c1O (stereo unspecified)	32.3	i	i	i	25.9	i
